In ChEMBL document CHEMBL4130516, “Immunomodulatory Polyketides from a Phoma-like Fungus Isolated from a Soft Coral” (J Nat Prod, 2017):
The source made the active and inactive calls. The calls are words filed in the database; no cut-off is given here.

Key:
HCT-116 = assay: Cytotoxicity in human HCT116 cells assessed as reduction in cell viability at 30 uM incubated for CellTiter-Blue cell viability assay; type: functional, cell-based
Procedure, shortened: (§1)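 Cells were treated with compounds at 30 μM for 48 h at 37 °C in 5% CO2. Media were DMEM + 10% FBS for A549, HCT116 and MCF-7, and MEM for DAOY. Adriamycin was the positive control. Relative viability was read by CellTiter-Blue at 530/590 nm.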

Splenocyte [1] = assay: Induction of apoptosis in Con A-stimulated C57BL/6 mouse splenocytes at 3 uM by flow cytometry; type: cell-based
Procedure, shortened: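 C57BL/6 mouse splenocytes (2 × 10^6 cells/mL) were incubated with compounds at 3 μM for 24 h, with Con A (5 μg/mL) as positive control. Cells were washed with PBS and immediately analysed for apoptosis by flow cytometry.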

Daoy = assay: Cytotoxicity in human DaOY cells assessed as reduction in cell viability at 30 uM incubated for CellTiter-Blue cell viability assay; type: functional, cell-based; procedure, shortened: as §1
MCF7 = assay: Cytotoxicity in human MCF7 cells assessed as reduction in cell viability at 30 uM incubated for CellTiter-Blue cell viability assay; type: functional, cell-based; procedure, shortened: as §1
A549 = assay: Cytotoxicity in human A549 cells assessed as reduction in cell viability at 30 uM incubated for CellTiter-Blue cell viability assay; type: functional, cell-based; procedure, shortened: as §1
Splenocyte [2] = assay: Immunomodulatory activity in Con A-stimulated C57BL/6 mouse splenocytes assessed as increase in CD3+T cell proliferation at 3 uM by PE-CD3 staining based flow cytometry; type: functional
Procedure, shortened: (§2)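 C57BL/6 mouse splenocytes, Con A-stimulated (Con A 5 μg/mL as control), were incubated with compounds at 3 μM for 24 h. Cells were stained with PE-CD3, FITC-CD4 and PerCP/Cy5.5-CD8. Flow cytometry gave the percentage of CD3+, CD4+ and CD8+ T cells and the CD4+/CD8+ ratio. Values are means ± SD, n = 3.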

Splenocyte [3] = assay: Immunomodulatory activity in C57BL/6 mouse splenocytes assessed as increase in CD3+T cell proliferation at 3 uM by PE-CD3 staining based flow cytometry; type: functional
Splenocyte [4] = assay: Immunomodulatory activity in Con A-stimulated C57BL/6 mouse splenocytes assessed as increase in ratio of CD4+/[…] cells at 3 uM by PE-CD3 staining based flow cytometry; type: functional, cell-based; procedure, shortened: as §2

SMILES | Activity (HCT-116) | Activity (Splenocyte [1]) | Activity (Daoy) | Activity (MCF7) | Activity (A549) | Activity (Splenocyte [2]) | Activity (Splenocyte [3]) | Activity (Splenocyte [4])
CC(=O)[C@]1(C)[C@H]2CC[C@@](C)(O)C[C@@H]2C=C[C@@]1(C)O | inactive | Non-Toxic | inactive | inactive | inactive | inactive | inactive | 
C[C@@]1(O)CC[C@H]2[C@H](C1)[C@@H]1O[C@@H]1[C@@]1(C)OC(=O)CC[C@]21C | inactive | Non-Toxic | inactive | inactive | inactive |  |  | 
C[C@H]1CC[C@H]2[C@H](C1)[C@@H](O)[C@@H]1O/C(=C\C=O)[C@@]2(C)[C@]1(C)O | inactive | Non-Toxic | inactive | inactive | inactive |  |  | 
C[C@H]1CC[C@H]2[C@@H](C=C[C@@](C)(O)[C@]2(C)C(=O)O)C1 | inactive | Non-Toxic | inactive | inactive | inactive | Active | Active | 
C[C@@]1(O)CC[C@H]2[C@@H](C=C[C@]3(C)OCC[C@H](O)[C@]23C)C1 | inactive | Non-Toxic | inactive | inactive | inactive | inactive | inactive | 
CC(=O)[C@@]1(C)C(C)=C[C@H](O)[C@H]2C[C@](C)(O)CC[C@@H]21 | inactive | Non-Toxic | inactive | inactive | inactive |  |  | Active
C[C@H]1CC[C@H]2[C@@H](C=C[C@@](C)(O)[C@]2(C)C(=O)CCO)C1 | inactive | Non-Toxic | inactive | inactive | inactive | Active | Active | 
CC(=O)[C@]1(C)[C@H]2CC[C@H](C)C[C@@H]2[C@H](Cl)[C@@H](O)[C@@]1(C)O | inactive | Non-Toxic | inactive | inactive | inactive |  |  | 
C[C@H]1CC[C@H]2C(=C[C@@H](O)[C@@](C)(O)[C@]2(C)C(=O)CCO)C1 | inactive | Non-Toxic | inactive | inactive | inactive | inactive | inactive | 
CC(=O)OCCC(=O)[C@]1(C)[C@H]2CC[C@@](C)(O)C[C@@H]2C=C[C@@]1(C)O | inactive | Non-Toxic | inactive | inactive | inactive |  |  | 
CC(=O)OCCC(=O)[C@]1(C)[C@H]2CC[C@H](C)C[C@@H]2C=C[C@@]1(C)O | inactive | Non-Toxic | inactive | inactive | inactive | inactive | inactive | Active
C[C@@]1(O)CC[C@H]2[C@@H](C=C[C@@]3(C)OC(=O)C[C@H](O)[C@]23C)C1 | inactive | Non-Toxic | inactive | inactive | inactive | inactive | inactive | Active
C[C@@]1(O)CC[C@H]2[C@](O)(C1)[C@@H]1O[C@@H]1[C@@]1(C)OC(=O)CC[C@]21C | inactive | Non-Toxic | inactive | inactive | inactive | Active | Active | 
C[C@@]1(O)CC[C@H]2[C@@H](C=C[C@@]3(C)OC(=O)CC[C@]23C)C1 | inactive | Non-Toxic | inactive | inactive | inactive | inactive | inactive | 
CC(=O)OCCC(=O)[C@]1(C)[C@H]2CC[C@H](C)C[C@@H]2[C@H](Cl)[C@@H](O)[C@@]1(C)O | inactive | Non-Toxic | inactive | inactive | inactive |  |  | 
C[C@H]1CC[C@H]2[C@H](C1)[C@H](Cl)[C@@H](O)[C@@](C)(O)[C@]2(C)C(=O)CCO | inactive | Non-Toxic | inactive | inactive | inactive | inactive | inactive | Active
